ChEMBL document CHEMBL3098047, “Design, synthesis and structure-activity relationships of substituted oxazole-benzamide antibacterial inhibitors of FtsZ” (Bioorg Med Chem Lett, 2014)
Values after ≈ are worked out from the molar mass of the structure shown. Blank lines part the entries; values can stand above or below the compound they belong to.

Legend:
[1] = Volume of distribution in Balb/c mouse at 3 mg/kg, iv by LC-MS/MS analysis; assay type: ADME, organism-based; parameters: dose 3 mg/kg, route intravenous; conditions: in vivo
[2] = Clearance in Balb/c mouse at 3 mg/kg, iv by LC-MS/MS analysis; assay type: ADME, organism-based; parameters: dose 3 mg/kg, route intravenous; conditions: in vivo
Staphylococcus aureus [3] = experiment: Antibacterial activity against Staphylococcus aureus ATCC 29213 by broth microdilution method; assay type: functional
In short: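 Broth microdilution MIC per CLSI guidelines against S. aureus ATCC 29213; MIC in µg/mL.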

[4] = target: T1, Cell division protein FtsZ (Staphylococcus aureus) (UniProt P0A031); experiment: Inhibition of Staphylococcus aureus ATCC 29213 FtsZ-mediated cell division phenotype
T1 sequence (whole entry): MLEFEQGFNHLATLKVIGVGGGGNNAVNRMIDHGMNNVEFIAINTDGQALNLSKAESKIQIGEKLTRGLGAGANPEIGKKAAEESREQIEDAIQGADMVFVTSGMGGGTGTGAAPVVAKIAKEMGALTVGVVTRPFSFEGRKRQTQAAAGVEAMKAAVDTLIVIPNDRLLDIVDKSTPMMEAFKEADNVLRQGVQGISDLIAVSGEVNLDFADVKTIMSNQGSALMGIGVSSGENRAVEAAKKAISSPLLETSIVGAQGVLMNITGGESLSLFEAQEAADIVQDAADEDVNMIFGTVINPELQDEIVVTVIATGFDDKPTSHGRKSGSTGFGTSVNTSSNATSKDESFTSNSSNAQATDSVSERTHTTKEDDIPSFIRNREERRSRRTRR
In short: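 S. aureus ATCC 29213 cell division inhibition assay run alongside MIC testing; value is the lowest concentration at which an inhibition of cell division phenotype was seen (µg/mL).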

[5] = Half life in Balb/c mouse at 3 mg/kg, iv by LC-MS/MS analysis; assay type: ADME, organism-based; parameters: dose 3 mg/kg, route intravenous; conditions: in vivo
[6] = Initial plasma concentration in Balb/c mouse at 3 mg/kg, iv by LC-MS/MS analysis; assay type: ADME, organism-based; parameters: dose 3 mg/kg, route intravenous
[7] = AUC in Balb/c mouse at 3 mg/kg, iv by LC-MS/MS analysis; assay type: ADME, organism-based; parameters: dose 3 mg/kg, route intravenous; conditions: plasma
[8] = Kinetic solubility of the compound in PBS buffer at pH 7.4 after 24 hrs by turbidimetric method; assay type: physicochemical; conditions: read-out: Kinetic_solubility
In short: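 Turbidimetric: doubling dilutions in DMSO diluted twenty-fold into PBS pH 7.4, equilibrated 24 h at room temperature, absorbance read at 620 nm. Value is highest concentration with no measurable precipitate.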

[9] = Half life in CD-1 mouse hepatocytes at 10 uM by LC-MS/MS analysis; assay type: ADME, cell-based, Hepatocyte
In short: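 Cryopreserved CD-1 mouse hepatocytes (5×10^4 cells), compound 10 μM in duplicate, 0.5% v/v DMSO final; stopped with DMSO at seven time points up to 120 min. Acetonitrile extraction, centrifugation, LC-MS of supernatant; half-life in min.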

[10] = Chemical stability of the compound in PBS buffer assessed as compound remaining at 10 uM at pH 7.4 after 24 hrs by LC-MS/MS analysis; assay type: physicochemical; conditions: read-out: Stability
In short: (§1)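 Compound at 10 μM in PBS pH 7.4 or neat mouse plasma, 5% v/v DMSO final, incubated 24 h at 37 °C. Samples extracted with acetonitrile and centrifuged; supernatant analysed by LC-MS; reported as % remaining.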

[11] = Metabolic stability in mouse plasma assessed as compound remaining at 10 uM after 24 hrs by LC-MS/MS analysis; assay type: ADME, cell-free; conditions: read-out: Stability; in short: as §1
Staphylococcus aureus [12] = experiment: Antibacterial activity against Staphylococcus aureus harboring FtsZ G196A mutant by broth microdilution method; assay type: functional
In short: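 S. aureus ATCC 29213 derivative with G196A substitution in FtsZ; MIC by broth microdilution following CLSI guidelines; reported in µg/mL.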

[13] = Half life in mouse microsomes at 10 uM by LC-MS/MS analysis; assay type: ADME, Microsome
In short: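 Mouse microsomes at 1 mg/mL protein, compound 10 μM, 0.1% v/v DMSO final; started with 1 mM NADPH, stopped with DMSO at 0, 10, 30, 60 min. Acetonitrile extraction, centrifugation, LC-MS of supernatant; half-life in min.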

solubility kinetic at 24 h [8]: 100 µg/mL (≈ 155 µM)
SMILES: NC(=O)c1c(F)ccc(OC(COC(=O)NCCc2c[nH]cn2)c2nc(-c3ccc(C(F)(F)F)cc3)c(Br)o2)c1F (racemic)

solubility kinetic at 24 h [8]: 800 µg/mL (≈ 1320 µM)
SMILES: NC(=O)c1c(F)ccc(OC(COC(=O)NCC(=O)O)c2nc(-c3ccc(C(F)(F)F)cc3)c(Br)o2)c1F (racemic)

solubility kinetic at 24 h [8]: 800 µg/mL (≈ 1290 µM)
SMILES: NC(=O)c1c(F)ccc(OC(COC(=O)Nc2nnn[nH]2)c2nc(-c3ccc(C(F)(F)F)cc3)c(Br)o2)c1F (racemic)

solubility kinetic at 24 h [8]: 200 µg/mL (≈ 329 µM)
SMILES: CNCCNC(=O)OCC(Oc1ccc(F)c(C(N)=O)c1F)c1nc(-c2ccc(C(F)(F)F)cc2)c(Br)o1 (racemic)

solubility kinetic at 24 h [8]: 50 µg/mL (≈ 93.4 µM)
MIC (Staphylococcus aureus [3]): 1 µg/mL (≈ 1.87 µM)
MIC [4]: 1 µg/mL (≈ 1.87 µM)
SMILES: NC(=O)c1c(F)ccc(OC(CCCO)c2nc(-c3ccc(C(F)(F)F)cc3)c(Br)o2)c1F (racemic)

solubility kinetic at 24 h [8]: 200 µg/mL (≈ 323 µM)
SMILES: NC(=O)c1c(F)ccc(OC(COC(=O)N2CCNCC2)c2nc(-c3ccc(C(F)(F)F)cc3)c(Br)o2)c1F (racemic)

solubility kinetic at 24 h [8]: 400 µg/mL (≈ 618 µM)
SMILES: NC(=O)c1c(F)ccc(OC(COC(=O)NCCN2CCCC2)c2nc(-c3ccc(C(F)(F)F)cc3)c(Br)o2)c1F (racemic)

solubility kinetic at 24 h [8]: 400 µg/mL (≈ 728 µM)
MIC (Staphylococcus aureus [3]): 8 µg/mL (≈ 14.6 µM)
MIC [4]: 8 µg/mL (≈ 14.6 µM)
SMILES: NC(=O)c1c(F)ccc(OC(CCC(=O)O)c2nc(-c3ccc(C(F)(F)F)cc3)c(Br)o2)c1F (racemic)

solubility kinetic at 24 h [8]: 25 µg/mL (≈ 45.5 µM)
MIC (Staphylococcus aureus [3]): 0.5 µg/mL (≈ 0.91 µM)
MIC [4]: 0.5 µg/mL (≈ 0.91 µM)
SMILES: CC(=O)OCC(Oc1ccc(F)c(C(N)=O)c1F)c1nc(-c2ccc(C(F)(F)F)cc2)c(Br)o1 (racemic)

solubility kinetic at 24 h [8]: 200 µg/mL (≈ 329 µM)
SMILES: NC(=O)c1c(F)ccc(OC(COC(=O)CCC(=O)O)c2nc(-c3ccc(C(F)(F)F)cc3)c(Br)o2)c1F (racemic)

solubility kinetic at 24 h [8]: > 800 µg/mL
SMILES: NC(=O)c1c(F)ccc(OC(COP(=O)(O)O)c2nc(-c3ccc(C(F)(F)F)cc3)c(Br)o2)c1F (racemic)

Further lines, the compound ahead of its results:

SMILES: CC(Oc1ccc(F)c(C(N)=O)c1F)c1nc(-c2ccc(C(F)(F)F)cc2)c(Br)o1 (racemic)
Vd [1]: 2 L/kg
clearance [2]: 22 mL/min/kg
MIC (Staphylococcus aureus [3]): 0.06 µg/mL (≈ 0.122 µM)
MIC [4]: 0.06 µg/mL (≈ 0.122 µM)
half-life [5]: 1.05 h
C0 [6]: 2000 ng/mL
AUC [7]: 2200 ng·h/mL

SMILES: CC(Oc1ccc(F)c(C(N)=O)c1F)c1nc(-c2ccc(OC(F)(F)F)cc2)c(Cl)o1 (racemic)
Vd [1]: 3.5 L/kg
clearance [2]: 31 mL/min/kg
MIC (Staphylococcus aureus [3]): 0.12 µg/mL (≈ 0.259 µM)
MIC [4]: 0.25 µg/mL (≈ 0.54 µM)
half-life [5]: 1.32 h
C0 [6]: 2100 ng/mL
AUC [7]: 1600 ng·h/mL

SMILES: NC(=O)c1c(F)ccc(OC(CO)c2nc(-c3ccc(C(F)(F)F)cc3)c(Br)o2)c1F (racemic)
Vd [1]: 1.3 L/kg
half-life at 10 µM [9]: 1.19 h
solubility kinetic at 24 h [8]: 100 µg/mL (≈ 197 µM)
clearance [2]: 7 mL/min/kg
remaining at 24 h, 10 µM [10]: 102%
remaining at 24 h, 10 µM [11]: 100%
MIC (Staphylococcus aureus [12]): 8 µg/mL (≈ 15.8 µM)
MIC (Staphylococcus aureus [3]): 0.25 µg/mL (≈ 0.493 µM)
MIC [4]: 0.5 µg/mL (≈ 0.986 µM)
half-life [5]: 2.12 h
C0 [6]: 4200 ng/mL
AUC [7]: 6700 ng·h/mL
half-life at 10 µM [13]: > 2 h

SMILES: NC(=O)c1c(F)ccc(OCc2nc(-c3ccc(C(F)(F)F)cc3)c(Br)o2)c1F
solubility kinetic at 24 h [8]: 12.5 µg/mL (≈ 26.2 µM)
MIC (Staphylococcus aureus [12]): 4 µg/mL (≈ 8.38 µM)
MIC (Staphylococcus aureus [3]): 0.12 µg/mL (≈ 0.251 µM)
MIC [4]: 0.12 µg/mL (≈ 0.251 µM)

SMILES: CC(Oc1ccc(F)c(C(N)=O)c1F)c1nc(-c2ccc(OC(F)(F)F)cc2)c(Br)o1 (racemic)
Vd [1]: 2.7 L/kg
half-life at 10 µM [9]: 1.69 h
clearance [2]: 36 mL/min/kg
remaining at 24 h, 10 µM [10]: 96%
remaining at 24 h, 10 µM [11]: 104%
MIC (Staphylococcus aureus [3]): 0.12 µg/mL (≈ 0.237 µM)
MIC [4]: 0.12 µg/mL (≈ 0.237 µM)
half-life [5]: 0.883 h
C0 [6]: 2500 ng/mL
AUC [7]: 1400 ng·h/mL
half-life at 10 µM [13]: > 2 h

SMILES: NC(=O)c1c(F)ccc(OC(CC(O)CO)c2nc(-c3ccc(C(F)(F)F)cc3)c(Br)o2)c1F (racemic)
solubility kinetic at 24 h [8]: 100 µg/mL (≈ 181 µM)
MIC (Staphylococcus aureus [3]): 0.5 µg/mL (≈ 0.907 µM)
MIC [4]: 0.5 µg/mL (≈ 0.907 µM)

SMILES: C=CCc1oc(COc2ccc(F)c(C(N)=O)c2F)nc1-c1ccc(Cl)cc1
MIC (Staphylococcus aureus [12]): > 64 µg/mL
MIC (Staphylococcus aureus [3]): 0.06 µg/mL (≈ 0.148 µM)
MIC [4]: 0.06 µg/mL (≈ 0.148 µM)

SMILES: CCCc1oc(COc2ccc(F)c(C(N)=O)c2F)nc1-c1ccc(Cl)cc1
Vd [1]: 5 L/kg
half-life at 10 µM [9]: 0.298 h
clearance [2]: 137 mL/min/kg
remaining at 24 h, 10 µM [10]: 98%
remaining at 24 h, 10 µM [11]: 101%
MIC (Staphylococcus aureus [3]): 0.03 µg/mL (≈ 0.0737 µM)
MIC [4]: 0.015 µg/mL (≈ 0.0369 µM)
half-life [5]: 0.417 h
C0 [6]: 1200 ng/mL
AUC [7]: 400 ng·h/mL
half-life at 10 µM [13]: 1.14 h

SMILES: NC(=O)c1c(F)ccc(OCc2nc(-c3ccc(Cl)cc3)c(CO)o2)c1F
MIC (Staphylococcus aureus [12]): > 64 µg/mL
MIC (Staphylococcus aureus [3]): 8 µg/mL (≈ 20.3 µM)
MIC [4]: 8 µg/mL (≈ 20.3 µM)

SMILES: CCc1oc(COc2ccc(F)c(C(N)=O)c2F)nc1-c1ccc(OC)cc1
Vd [1]: 4.3 L/kg
half-life at 10 µM [9]: 0.39 h
clearance [2]: 319 mL/min/kg
remaining at 24 h, 10 µM [10]: 97%
remaining at 24 h, 10 µM [11]: 100%
MIC (Staphylococcus aureus [12]): > 64 µg/mL
MIC (Staphylococcus aureus [3]): 0.12 µg/mL (≈ 0.309 µM)
MIC [4]: 0.12 µg/mL (≈ 0.309 µM)
half-life [5]: 0.167 h
C0 [6]: 1100 ng/mL
AUC [7]: 200 ng·h/mL
half-life at 10 µM [13]: 1.19 h

SMILES: NC(=O)c1c(F)ccc(OCc2nc(-c3ccc(O)cc3)co2)c1F
MIC (Staphylococcus aureus [12]): > 64 µg/mL
MIC (Staphylococcus aureus [3]): 8 µg/mL (≈ 23.1 µM)
MIC [4]: 8 µg/mL (≈ 23.1 µM)
